Assay results collected from several papers.
Compare with care: the assays were run in different laboratories.

Compound | test system | setting | measurement | value
N#C[C@@]12C[C@@H]1[C@@H](n1cnc3c(N[C@@H](C4CCC4)C4CC4)nc(I)nc31)[C@H](O)[C@@H]2O | male Wistar rat, plasma | oral, 1 mg/kg | AUC(0-inf) | 19.2 ng·h/mL
O=C1c2ccncc2C(=O)c2c1[nH]c1ccccc21 | rat, plasma | intravenous, 1 mg/kg, single dose | AUC(0-inf) | 1430 nM·h
O=C1CC[C@H](N2Cc3cc(N4CCN(CC5CCN(c6ccc([C@@H]7c8ccc(O)cc8CC[C@@H]7c7ccccc7)cc6)CC5)CC4)ccc3C2=O)C(=O)N1 | female Sprague-Dawley rat, plasma | oral, 20 mg/kg, fed | AUC(0-t) | 18400 ng·h/mL
CC1(CN)CCN(c2cnc3c(Sc4ccncc4Cl)n[nH]c3n2)CC1 | male Sprague-Dawley rat, plasma | intravenous, 2 mg/kg | AUC | 151 ng·h/mL
COc1ccc2cc3n(c(=O)c2c1OC)CCc1cc2c(cc1-3)OCO2 | male Sprague-Dawley rat, blood | oral, 50 mg/kg | AUC(0-t) | 701 ng·h/mL
O=c1cc(-c2ccc(O)c(O)c2)oc2cc(O)cc(O)c12 | male Sprague-Dawley rat, plasma | oral, 30 mg/kg | AUC(0-inf) | 98.6 ng·h/mL
O=C(C=Cc1ccccc1)Nc1cc(-c2ccnc(N3CCC(O)CC3)c2)ccn1 | female Sprague-Dawley rat, plasma | intravenous, 5 mg/kg | AUC(0-inf) | 375 ng·h/mL
C=C(F)C(=O)N1CCN(c2nc(OC[C@@H]3CCCN3C)nc3c2CCN(c2cccc4cccc(Cl)c24)C3)C[C@@H]1CC#N | male Sprague-Dawley rat, plasma | intravenous, 5 mg/kg | AUC(0-t) | 1860 ng·h/mL
CC(=Nc1ccc(N=Cc2cnccn2)cc1)N(C)C | male Sprague-Dawley rat, plasma | intravenous, 20 mg/kg | AUC(0-t) | 254 ng·h/mL
C[C@H]1[C@@H](O)O[C@@H]2O[C@@]3(C)CC[C@H]4[C@H](C)CC[C@@H]1[C@@]24OO3 | Sprague-Dawley rat, plasma | oral, 10 mg/kg | AUC(0-inf) | 205 ng·h/mL
